The text below walks through data of ChEMBL document CHEMBL4477175, “Sclerotiamide: The First Non-Peptide-Based Natural Product Activator of Bacterial Caseinolytic Protease P” (J Nat Prod, 2016).

Activity calls are given as the source filed them. The rule behind the calls is not given here. Bridge positions count the residues as written; N and C are the ends. Square brackets hold non-standard residues; d marks the D form. Peptide text beside a SMILES is read from it. * marks the point of attachment. X1 = O=C(/C=C/C=C/C=C/C=C/C=C/C(=O)*)NC1=C(O)CCC1=O; Pro(4R-Me) = C[C@H]1CN[C@H](C(=O)O)C1; NMeA = CN[C@@H](C)C(=O)O

Assay [1] has as its system Bacillus. Nature of the assay: Activation of Bacillus subtilis ClpP expressed in Escherichia coli BL21 (DE3) using FITC-beta casein as substrate assessed as degradation of substrate peptide at 25 uM preincubated for 15 mins followed by substrate addition measured every 30 mins for 6 hrs by fluorescence assay.
In assay [2] the target is ATP-dependent Clp protease proteolytic subunit (Bacillus subtilis (strain 168)) (UniProt P80244). Nature of the assay: Activation of Bacillus subtilis ClpP expressed in Escherichia coli BL21 (DE3) using beta casein as substrate at 25 uM preincubated for 15 mins followed by substrate addition measured every 30 mins by SDS-PAGE. Put shortly:
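Recombinant His-tagged BsClpP (Ni-NTA then gel filtration), 420 nM tetradecamer in 25 mM Tris-HCl pH 7.5, 100 mM KCl, preincubated with compound for 15 min at 37 °C. Bovine β-casein added to 7.5 µM final. Reactions quenched in Laemmli buffer at 80 °C after 5 min, 30 min, 1 h and/or 2 h. Loss of the β-casein band was followed on a 10% Bis-Tris SDS gel.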

In assay [3] the target is T1, ATP-dependent Clp protease proteolytic subunit (Escherichia coli (strain K12), UniProt P0A6G7). Nature of the assay: Activation of Escherichia coli BLR (DE3) ClpP using FITC-beta casein as substrate assessed as degradation of substrate peptide preincubated for 15 mins followed by substrate addition measured every 30 mins for 6 hrs by fluorescence assay.
T1 sequence (P0A6G7 whole entry): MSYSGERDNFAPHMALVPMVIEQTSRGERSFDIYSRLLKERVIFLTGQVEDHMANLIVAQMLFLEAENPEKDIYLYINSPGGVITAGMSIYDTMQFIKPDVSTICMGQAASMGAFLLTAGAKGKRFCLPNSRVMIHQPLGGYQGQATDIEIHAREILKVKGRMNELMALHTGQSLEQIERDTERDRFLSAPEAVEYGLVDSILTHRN
Assay [4] has as its target T1, ATP-dependent Clp protease proteolytic subunit. Nature of the assay: Activation of Escherichia coli BLR (DE3) ClpP using Abz-DFAPKMALVPYNO2 as substrate assessed as degradation of substrate peptide preincubated for 15 mins followed by substrate addition measured every 30 mins for 2 hrs by fluorescence assay. A digest of the protocol:
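His-tagged EcClpP, 25 nM tetradecamer, in 25 mM HEPES pH 7.5, 100 mM KCl, 5 mM MgCl2, 10% glycerol, 1 mM DTT. Preincubated with a concentration range of compound for 15 min at 30 °C, then 15 µM final decapeptide added. Read at 30 °C, ex 320/em 420 nm. DMSO-subtracted ΔRFU was fitted for apparent activation constant (Kapp).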

The target of assay [5] is ATP-dependent Clp protease proteolytic subunit (Escherichia coli (strain K12)) (UniProt P0A6G7). Nature of the assay: Activation of Escherichia coli BLR (DE3) ClpP using bovine milk FITC-beta casein as substrate assessed as change in relative fluorescent units at 50 uM preincubated for 15 mins followed by substrate addition measured every 30 mins for 6 hrs by fluorescence assay. A digest of the protocol: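 Single-concentration screen: 300 nM tetradecameric recombinant E. coli ClpP in 25 mM Tris-HCl pH 7.5, 100 mM KCl, preincubated with compound (50 µM) 15 min at 37 °C. FITC-β-casein added (final 1.92 µM). Kept at 37 °C; fluorescence (ex 485/em 538 nm) read every 30 min for 6 h. ΔRFU = well minus 1% DMSO well; hits had end-point above 22 500 RFU.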
Sequence of ATP-dependent Clp protease proteolytic subunit (Escherichia coli (strain K12)) (P0A6G7 whole entry): as above

The target is the same in assay [6]. The assay can be described thus: Ratio of EC50 for Escherichia coli BLR (DE3) ClpP using FITC-beta casein as substrate to ratio of EC50 for Escherichia coli ClpP using Abz-DFAPKMALVPYNO2 as substrate.
The next assay relates to Pseudomonas aeruginosa. The assay can be described thus: Antibacterial activity against Pseudomonas aeruginosa PAO1116 harboring deltamexAB-oprM/deltamexCD-oprj/deltamexEF-oprN/deltaJK/deltamexXY/deltatriABC mutant assessed as bacterial growth inhibition at 100 uM after 18 hrs by 2-fold dilution method. It counts as functional, organism-based. A digest of the protocol:
(§1)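 Broth dilution MIC: cells subcultured 1:100 in LB and grown to OD600 ~1.0. Inoculated at 10^5 cells/mL in LB with 2-fold increasing compound concentrations, up to 100 µM. Incubated 18 h at 37 °C; growth scored visually.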

The subject of a further assay is Escherichia coli. Nature of the assay: Antibacterial activity against Escherichia coli M5418 harboring deltaacrB/deltaacrD/deltaacrEF::spc deltaemrBdeltaemrYdeltaentS::cam deltamacB deltamdtC deltamdtF mutant assessed as bacterial growth inhibition at 100 uM after 18 hrs by 2-fold dilution method. Type of assay: functional, organism-based. Put shortly: as §1
For assay [7], the target named is ATP-dependent Clp protease proteolytic subunit (Escherichia coli (strain K12)) (UniProt P0A6G7). Nature of the assay: Activation of Escherichia coli BLR (DE3) ClpP using beta casein as substrate at 50 uM preincubated for 15 mins followed by substrate addition measured every 30 mins by SDS-PAGE. The following applies: TDE = time-dependent effect. A digest of the protocol: (§2)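 His-tagged ClpP (E. coli or B. subtilis) expressed with IPTG overnight at 25 °C and purified by Ni-NTA and gel filtration. 420 nM tetradecamer in 25 mM Tris-HCl pH 7.5, 100 mM KCl, preincubated with compound 15 min at 37 °C. Bovine β-casein added (final 7.5 µM). Quenched in Laemmli buffer at 5 min, 30 min, 1 h and/or 2 h. β-Casein band loss read on 10% Bis-Tris SDS-PAGE.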

The test system of assay [8] is Bacillus. The assay can be described thus: Activation of Bacillus subtilis ClpP expressed in Escherichia coli BL21 (DE3) using FITC-beta casein as substrate assessed as degradation of substrate peptide at 50 uM preincubated for 15 mins followed by substrate addition measured every 30 mins for 2 hrs by fluorescence assay.
A further assay deals with T2, Beta-casein (Bos taurus) (UniProt P02666).
T2 sequence (whole entry): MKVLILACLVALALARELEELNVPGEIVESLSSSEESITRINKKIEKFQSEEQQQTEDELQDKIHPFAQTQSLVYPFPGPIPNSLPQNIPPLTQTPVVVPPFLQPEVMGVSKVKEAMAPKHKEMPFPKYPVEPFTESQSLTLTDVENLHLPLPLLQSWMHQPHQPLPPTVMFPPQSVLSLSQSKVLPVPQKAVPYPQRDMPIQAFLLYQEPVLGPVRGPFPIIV
Nature of the assay: Intrinsic proteolytic activity against fluorescein isothiocyanate-conjugated bovine milk beta casein at 50 uM preincubated for 15 mins followed by substrate addition measured every 30 mins for 6 hrs by fluorescence assay. A digest of the protocol:
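Enzyme-free control: compound (50 µM) incubated with FITC-β-casein (1.92 µM) in 25 mM Tris-HCl pH 7.5, 100 mM KCl. Substrate cleavage read as fluorescence at 538 nm emission after 485 nm excitation.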

For assay [9], the target named is ATP-dependent Clp protease proteolytic subunit (Bacillus subtilis (strain 168)) (UniProt P80244). Nature of the assay: Activation of Bacillus subtilis ClpP expressed in Escherichia coli BL21 (DE3) using beta casein as substrate at 50 uM preincubated for 15 mins followed by substrate addition measured every 30 mins by SDS-PAGE. A digest of the protocol:
as §2

Sequence of ATP-dependent Clp protease proteolytic subunit (Bacillus subtilis (strain 168)) (P80244 whole entry, looked up): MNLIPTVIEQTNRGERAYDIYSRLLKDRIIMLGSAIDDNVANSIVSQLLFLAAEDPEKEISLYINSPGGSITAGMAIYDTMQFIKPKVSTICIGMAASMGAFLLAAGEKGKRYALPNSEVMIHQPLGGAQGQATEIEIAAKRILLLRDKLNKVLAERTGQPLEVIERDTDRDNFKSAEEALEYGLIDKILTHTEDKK

In the case of `CCOC(=O)[C@@H]1C(=O)C[C@@](O)(c2ccc(Br)cc2)C[C@H]1C=C(Cl)Cl`, the result (in the assay with Bacillus [1]; in assay [2]) was inactive. The EC50 in assay [3] came to 22.2 µM; in [4] it was 25.4 µM.
`C=CC(C)(C)[C@@]12Nc3c(ccc4c3C=CC(C)(C)O4)[C@]1(O)C[C@H]1C(=O)N3CCC[C@]3(O)C(=O)N12`: the outcome in [5] was inactive.
Same read-out and setting: in the case of `CC1(C)C=Cc2c(ccc3c2NC(=O)[C@@]32C[C@@]34NC(=O)[C@]5(CCCN5C3=O)C[C@H]4C2(C)C)O1` it was “inactive”; in that of `CC1(C)C=Cc2c(ccc3c2[N+]([O-])=C2C3=C[C@@]34NC(=O)[C@]5(CCCN5C3=O)CC4C2(C)C)O1` (some centres not stated), “inactive”; in that of `CC1(C)C=Cc2c(ccc3c4c([nH]c23)C(C)(C)C2C[C@]35CCCN3C(=O)[C@@]2(C4)NC5=O)O1` (some centres not stated), “inactive”.
On the same count and under the same terms, as for `CC1(C)C=Cc2c(ccc3c4c(n(O)c23)C(C)(C)C2C[C@]35CCCN3C(=O)[C@]2(NC5=O)C4=O)O1` (some centres not stated), the entry is “inactive”.
As for `C[C@@H]1C[C@H]2C(=O)OC[C@H](NC(=O)[C@H](Cc3ccccc3)NC(=O)/C=C/C=C/C=C/C=C/C=C/C(=O)NC3=C(O)CCC3=O)C(=O)N3CCC[C@H]3C(=O)N(C)[C@@H](C)C(=O)N[C@@H](C)C(=O)N2C1` (X1-FSP[NMeA]A[Pro(4R-Me)]; ester 2-C), the Ratio EC50 in assay [6] was found to be 10. For the same molecule, the figures for the EC50 in assay [3] and in [4] were 1.2 µM and 0.1 µM, respectively.
For `CC1(C)C=Cc2c(ccc3c2NC(=O)[C@@]32[C@H](O)[C@@]34NC(=O)[C@]5(CCCN5C3=O)C[C@H]4C2(C)C)O1` [SCLEROTIAMIDE], the outcome (in the assay with Pseudomonas aeruginosa; in the assay with Escherichia coli; in the assay with Bacillus [8]; on Beta-casein (Bos taurus); in assay [9]) was inactive. For the same molecule, the Activity result was “Tde” in [7] and 29900 RFU in assay [5]. For the same molecule, in assay [6], the Ratio EC50 turned out to be 2.2. Also, the EC50 in assay [3] was found to be 87.5 µM; in assay [4] it was 39.6 µM.
